Source: PubChem BioAssay (several laboratories)
Most compounds without a hit are left out; they make up all but 6.1% or so of the library.
RAM network inh: yeast RAM network inhibition | inhibition, % at 50 µM | AID 868 | S. cerevisiae dse1pr::URA3 reporter, 5-FOA growth OD615, 2 d; analog-sensitive cbk1-as2 kinase mutant strain | 190,000 compounds, 1.8% hits;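 active = inhibition above a set limit, 3 SD over mean compound inhibition, cut at about 8.4% in these data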;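 also: inhibition rescues growth on 5-FOA so higher OD means more RAM inhibition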
WT yeast gro inh: growth inhibition of WT yeast, mitochondrial fusion screen | 190,000 compounds, 2.1% hits | mitochondrial fusion phenotypic screen, WT strain | AID 1362 | inhibition, % at 10 µM; in the data active = inhibition above about 58%; tested in S. cerevisiae
Measles CPE: protection of cells from measles virus; Measles virus-infected cells, CPE protection, absorbance; AID 841; protection (pct of control), % at 4 µM; 140,000 compounds, 1.5% hits; in the data active = protection mostly above about 24%, no sharp cut-off; inactive = mostly below about 26%
Yeast growth inh: reduces growth of yeast BB579 in restrictive medium | S. cerevisiae BB579 growth, OD615, 48 h | inhibition, % at 10 µM | 140,000 compounds, 0.51% hits | AID 804;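 active = inhibition above a set limit, 3 SD over the mean compound inhibition, cut at about 44% in these data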
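System: Saccharomyces cerevisiae DeaD strain BB579, replicative lifespan model yeast. Buffer or medium: restrictive glucose-based CSMM-D medium. Doses: one dose, 10 µM compound with 0.25% DMSO. Timing: 4 h preincubation and 48 h exposure at 30 °C. Detection: turbidity as optical density at 615 nm. Benchmarks: amphotericin B 10 µg/mL, positive.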
DAT uptake mod: modulates human dopamine transporter uptake under cocaine. Q01959. LLC-PK1 hDAT cells, [14C]-dopamine uptake with cocaine IC80; actives deviate in either direction. B-score at 10 µM. 110,000 compounds, 1.3% hits. AID 449768;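 active = Z score or B-score, a plate-position-corrected score, falls beyond the plate's 99.7% confidence bounds, in either direction; inactive = both scores lie inside the 99.7% bounds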
Target sequence (Q01959 whole entry, looked up): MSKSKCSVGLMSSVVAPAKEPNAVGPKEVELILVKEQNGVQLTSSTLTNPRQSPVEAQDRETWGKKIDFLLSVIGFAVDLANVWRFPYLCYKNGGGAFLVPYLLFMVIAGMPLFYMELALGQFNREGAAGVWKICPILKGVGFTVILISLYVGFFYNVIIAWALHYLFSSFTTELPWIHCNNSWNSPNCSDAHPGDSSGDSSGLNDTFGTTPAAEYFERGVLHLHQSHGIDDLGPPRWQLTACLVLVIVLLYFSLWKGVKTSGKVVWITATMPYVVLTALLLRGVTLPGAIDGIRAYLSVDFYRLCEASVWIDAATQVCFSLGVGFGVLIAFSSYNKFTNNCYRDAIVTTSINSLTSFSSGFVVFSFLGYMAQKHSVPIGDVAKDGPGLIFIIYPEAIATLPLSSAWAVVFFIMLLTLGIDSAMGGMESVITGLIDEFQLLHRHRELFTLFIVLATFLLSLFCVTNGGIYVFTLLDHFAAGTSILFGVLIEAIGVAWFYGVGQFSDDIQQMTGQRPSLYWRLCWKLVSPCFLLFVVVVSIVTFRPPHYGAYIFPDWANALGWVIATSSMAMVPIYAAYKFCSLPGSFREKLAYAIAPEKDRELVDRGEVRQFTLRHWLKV
Yeast lifespan up: extends the lifespan of yeast | S. cerevisiae growth with nicotinamide, OD615; deaD strain in restrictive glucose medium | inhibition of the nicotinamide effect, % at 10 µM | 130,000 compounds, 0.68% hits;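 active = inhibition above a set limit, placed 3 SD over the median of all compounds, cut at about 26% in these data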
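Test system: DeaD-strain S. cerevisiae / Buffer or medium: restrictive glucose medium / Also added: nicotinamide 1.5 mM / Doses: one concentration, 10 µM, DMSO 0.25% / Schedule: 48 h at 30 °C / Signal: OD615 measurement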
A number is an active result.

How did CCCSc1nc2c(c(=O)n1CC)SC(C)C2 (stereo unspecified) do in these assays?
RAM network inh: inactive; WT yeast gro inh: inactive; Measles CPE: 93; Yeast growth inh: inactive; Yeast lifespan up: inactive

Results for Cc1ccc(-c2nnc3n2CCCCC3)cc1 ?
RAM network inh: inactive; WT yeast gro inh: 73.8; Measles CPE: 28.9; Yeast growth inh: inactive; DAT uptake mod: inactive; Yeast lifespan up: inactive

How did S=C(c1ccc(-c2cccc(Cl)c2)o1)N1CCCCC1 do in these assays?
RAM network inh: inactive; WT yeast gro inh: 58

What do the screens show for `Cc1cccc(OCCCCCn2ccnc2)c1C`?
RAM network inh: inactive; WT yeast gro inh: 67; Measles CPE: inactive; Yeast growth inh: inactive; DAT uptake mod: inactive; Yeast lifespan up: inactive

How did CCOc1ccccc1N(CC(=O)Nc1cc(OC)ccc1OC)S(C)(=O)=O do in these assays?
RAM network inh: inactive; WT yeast gro inh: inactive; Measles CPE: inactive; Yeast growth inh: inactive; DAT uptake mod: -9.11; Yeast lifespan up: inactive

Results for O=C(CCNS(=O)(=O)c1cccs1)NCc1ccccc1 ?
RAM network inh: inactive; WT yeast gro inh: inactive; Measles CPE: inactive; Yeast growth inh: inactive; DAT uptake mod: inactive; Yeast lifespan up: inactive

How did CCOC(=O)c1ccc(N2C(=O)C(CC(N)=O)N(CCc3ccc(OC)c(OC)c3)C2=S)cc1 (stereo unspecified) do in these assays?
RAM network inh: inactive; WT yeast gro inh: inactive

What do the screens show for `Cc1ccc(-n2cc(CN(C)CCc3cn[nH]c3)c(-c3cccc(C)c3)n2)cc1`?
RAM network inh: inactive; WT yeast gro inh: inactive

Results for C=CCN(CC=C)C(=O)c1ccc(OC2CCN(S(=O)(=O)N(C)C)CC2)cc1 ?
RAM network inh: inactive; WT yeast gro inh: inactive

What do the screens show for `CC(=O)Nc1nc(-c2ccc(Cl)cc2)ns1`?
RAM network inh: inactive; WT yeast gro inh: inactive; Measles CPE: inactive; Yeast growth inh: inactive; Yeast lifespan up: inactive

Results for CCC1(C)CC(C(CC(=O)O)c2ccc(C)cc2)CCO1 (stereo unspecified) ?
RAM network inh: inactive; WT yeast gro inh: inactive; Measles CPE: inactive; Yeast growth inh: inactive; DAT uptake mod: inactive; Yeast lifespan up: inactive

Results for CCNC(=O)Nn1c(-c2ccccc2)nc2ccccc2c1=O ?
RAM network inh: inactive; WT yeast gro inh: inactive; Measles CPE: inactive; Yeast growth inh: inactive; DAT uptake mod: inactive; Yeast lifespan up: inactive

How did COc1ccc(C(=O)O)cc1S(=O)(=O)Nc1cccc(C(F)(F)F)c1 do in these assays?
RAM network inh: inactive; WT yeast gro inh: inactive; Measles CPE: inactive; Yeast growth inh: inactive; DAT uptake mod: inactive; Yeast lifespan up: inactive

How did CC(=O)Nc1ccc(S(=O)(=O)N(C)c2ccc(O)cc2)cc1 do in these assays?
RAM network inh: inactive; WT yeast gro inh: inactive; Measles CPE: 44; Yeast growth inh: inactive; DAT uptake mod: inactive; Yeast lifespan up: inactive

Results for Cc1ccn2c(/C=N/OCc3cccc(F)c3)c(-c3ccc(Cl)cc3)nc2c1 ?
RAM network inh: inactive; WT yeast gro inh: inactive; Measles CPE: inactive; Yeast growth inh: inactive; DAT uptake mod: inactive; Yeast lifespan up: inactive

How did CCc1ccc(S(=O)(=O)NCc2cn3ccsc3n2)s1 do in these assays?
RAM network inh: inactive; WT yeast gro inh: inactive; Measles CPE: inactive; Yeast growth inh: inactive; DAT uptake mod: inactive; Yeast lifespan up: inactive

How did Cc1ccc(OCCn2c(CCCO)nc3ccccc32)cc1 do in these assays?
RAM network inh: inactive; WT yeast gro inh: inactive; Measles CPE: inactive; Yeast growth inh: inactive; DAT uptake mod: inactive; Yeast lifespan up: inactive

Results for O=C(O)c1cccc(N2C(=O)C3C4C=CC(C4=C(c4ccccc4)c4ccccc4)C3C2=O)c1 (stereo unspecified) ?
RAM network inh: inactive; WT yeast gro inh: inactive

Results for CCc1cc2c(SCC(=O)c3ccc(C)cc3)ncnc2s1 ?
RAM network inh: 9.9; WT yeast gro inh: inactive; Measles CPE: 41; Yeast growth inh: inactive; DAT uptake mod: inactive

How did O=C(c1cc(COc2c(F)cccc2F)on1)N1CCC(c2ccccc2F)C1 (stereo unspecified) do in these assays?
RAM network inh: inactive; WT yeast gro inh: inactive

How did O=C(Nc1ccc(Oc2ccccc2)cc1)C1CC1 do in these assays?
RAM network inh: inactive; WT yeast gro inh: inactive

Results for COc1ccccc1N=Nc1nc(-c2ccccc2)c(-c2ccccc2)[nH]1 ?
RAM network inh: inactive; WT yeast gro inh: 64; Measles CPE: inactive; Yeast growth inh: inactive; Yeast lifespan up: inactive

What do the screens show for `Cn1nc(OC(=O)Nc2ccc(Cl)cc2)cc1C(F)(F)F`?
RAM network inh: inactive; WT yeast gro inh: inactive; Measles CPE: inactive; Yeast growth inh: inactive; DAT uptake mod: -2.9; Yeast lifespan up: inactive

Results for CCCC(=O)Nc1sc(C)c(-c2ccc(C(C)CC)cc2)c1C#N (stereo unspecified) ?
RAM network inh: inactive; WT yeast gro inh: inactive; Measles CPE: inactive; Yeast growth inh: inactive; DAT uptake mod: inactive; Yeast lifespan up: inactive

How did O=C(COc1ccccc1[N+](=O)[O-])N/N=C/C=C/c1ccco1 do in these assays?
RAM network inh: inactive; WT yeast gro inh: 71; Measles CPE: inactive; Yeast growth inh: inactive; Yeast lifespan up: inactive

What do the screens show for `O=C(CCSc1ccc(Cl)cc1)N1CCCCCC1`?
RAM network inh: inactive; WT yeast gro inh: inactive; Measles CPE: 31; Yeast growth inh: inactive; DAT uptake mod: inactive; Yeast lifespan up: inactive

How did CC(=O)c1c(C)[nH]c(C(=O)CSc2nnc(-c3ccc(Cl)cc3)n2CC2CCCO2)c1C (stereo unspecified) do in these assays?
RAM network inh: inactive; WT yeast gro inh: 70.1; Measles CPE: inactive; Yeast growth inh: inactive; DAT uptake mod: inactive; Yeast lifespan up: inactive

What do the screens show for `CCCCOc1ccc(-c2nnc(-c3ccncc3)o2)cc1`?
RAM network inh: inactive; WT yeast gro inh: inactive; Measles CPE: inactive; Yeast growth inh: inactive; DAT uptake mod: inactive; Yeast lifespan up: inactive

Results for CCNC(=O)NC(=O)C(C)Sc1nc2ccccc2n1CC(C)C (stereo unspecified) ?
RAM network inh: inactive; WT yeast gro inh: inactive; Measles CPE: inactive; Yeast growth inh: inactive; DAT uptake mod: inactive; Yeast lifespan up: inactive

How did CCOc1cc(NC(=O)C2CC2)c(OCC)cc1NC(=O)c1ccccn1 do in these assays?
RAM network inh: inactive; WT yeast gro inh: inactive; Measles CPE: inactive; Yeast growth inh: inactive; DAT uptake mod: inactive; Yeast lifespan up: inactive

What do the screens show for `CC(=O)N(Cc1ccccc1C)c1cccc(C)c1C`?
RAM network inh: inactive; WT yeast gro inh: inactive

What do the screens show for `O=C(Nc1ncccn1)C1CCCN1S(=O)(=O)c1ccc(Cl)c(Cl)c1` (stereo unspecified)?
RAM network inh: inactive; WT yeast gro inh: inactive; Measles CPE: 45; Yeast growth inh: inactive; DAT uptake mod: inactive; Yeast lifespan up: inactive

Results for CCc1ccc(S(=O)(=O)NCCc2cn3ccsc3n2)s1 ?
RAM network inh: inactive; WT yeast gro inh: inactive; Measles CPE: inactive; Yeast growth inh: 46.5; DAT uptake mod: inactive; Yeast lifespan up: inactive
